From ChEMBL document CHEMBL5724801, “EUbOPEN Chemogenomics Library - Multiplex” (2024)
Values joined by “and” are separate entries in the source; they are usually repeats but may differ in a detail not shown here. Equal values may be shown once.

Tested on: HEK-293T
Assay: Multiplex assay against HEK293T
Format: toxicity, cell-based
Conditions: human
Outline: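 On a CQ1 microscope at 37°C and 5% CO2, live cells were imaged after compound addition. They had been stained at seeding with Hoechst33342, BioTracker Green Microtubule Cytoskeleton Dye, MitoTracker Red and Annexin V Alexa Fluor 680. CellPathfinder machine-learning gating assigned cells to Hoechst high-intensity objects or normal cells, normal cells to healthy, pyknosed or fragmented nuclei, and pyknosed cells to mitotic or apoptotic. Tubulin, mitochondrial-mass and membrane-permeability phenotypes are per cents of healthy-nucleus cells.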

[1] = 12 h, 1 µM, compound concentration 1 uM
[2] = 12 h, 10 µM, compound concentration 10 uM
[3] = 24 h, 1 µM, compound concentration 1 uM
[4] = 24 h, 10 µM, compound concentration 10 uM
[5] = 48 h, 1 µM, compound concentration 1 uM
[6] = 48 h, 10 µM, compound concentration 10 uM

## CCc1nn2c(C)cc(C)nc2c1Cc1ccc(-c2nnc(C3CCNCC3)o2)cc1
[1]
  Population Apoptotic (%): 35% and 51%
  Population Fragmented Nuclei (%): 9% and 7%
  Population Healthy Nuclei (%): 80% and 78%
  Population Hoechst High Intensity Objects (%): 7% and 5%
  Population Membrane Permeable-Phenotype (%): 0%
  Population Mitochondria Different-Phenotype (%): 54% and 62%
  Population Mitotic Cells (%): 64% and 48%
  Population Normal (%): 92% and 94%
  Population Pyknosed Nuclei (%): 10% and 13%
  Population Tubulin-Different-Phenotype (%): 37% and 19%
  Total Cell Count: 401 and 395
[2]
  Population Apoptotic (%): 63% and 56%
  Population Fragmented Nuclei (%): 6% and 4%
  Population Healthy Nuclei (%): 68% and 78%
  Population Hoechst High Intensity Objects (%): 11% and 12%
  Population Membrane Permeable-Phenotype (%): 0%
  Population Mitochondria Different-Phenotype (%): 85% and 86%
  Population Mitotic Cells (%): 36% and 43%
  Population Normal (%): 88% and 87%
  Population Pyknosed Nuclei (%): 25% and 17%
  Population Tubulin-Different-Phenotype (%): 65% and 48%
  Total Cell Count: 319 and 293
[3]
  Population Apoptotic (%): 44% and 34%
  Population Fragmented Nuclei (%): 10% and 7%
  Population Healthy Nuclei (%): 76% and 78%
  Population Hoechst High Intensity Objects (%): 4% and 5%
  Population Membrane Permeable-Phenotype (%): 0%
  Population Mitochondria Different-Phenotype (%): 36% and 50%
  Population Mitotic Cells (%): 55% and 65%
  Population Normal (%): 95% and 94%
  Population Pyknosed Nuclei (%): 13%
  Population Tubulin-Different-Phenotype (%): 23% and 19%
  Total Cell Count: 529 and 542
[4]
  Population Apoptotic (%): 69% and 41%
  Population Fragmented Nuclei (%): 11% and 10%
  Population Healthy Nuclei (%): 72% and 77%
  Population Hoechst High Intensity Objects (%): 5% and 7%
  Population Membrane Permeable-Phenotype (%): 0%
  Population Mitochondria Different-Phenotype (%): 73% and 78%
  Population Mitotic Cells (%): 30% and 58%
  Population Normal (%): 94% and 92%
  Population Pyknosed Nuclei (%): 15% and 11%
  Population Tubulin-Different-Phenotype (%): 50% and 45%
  Total Cell Count: 448 and 389
[5]
  Population Apoptotic (%): 28% and 32%
  Population Fragmented Nuclei (%): 12% and 11%
  Population Healthy Nuclei (%): 79% and 83%
  Population Hoechst High Intensity Objects (%): 2% and 5%
  Population Membrane Permeable-Phenotype (%): 0%
  Population Mitochondria Different-Phenotype (%): 25% and 24%
  Population Mitotic Cells (%): 71% and 67%
  Population Normal (%): 97% and 94%
  Population Pyknosed Nuclei (%): 8% and 5%
  Population Tubulin-Different-Phenotype (%): 15% and 10%
  Total Cell Count: 842 and 829
[6]
  Population Apoptotic (%): 54% and 50%
  Population Fragmented Nuclei (%): 14% and 12%
  Population Healthy Nuclei (%): 72% and 80%
  Population Hoechst High Intensity Objects (%): 4% and 3%
  Population Membrane Permeable-Phenotype (%): 0%
  Population Mitochondria Different-Phenotype (%): 59% and 56%
  Population Mitotic Cells (%): 45% and 50%
  Population Normal (%): 95% and 96%
  Population Pyknosed Nuclei (%): 13% and 6%
  Population Tubulin-Different-Phenotype (%): 32% and 26%
  Total Cell Count: 517 and 607

## CC(F)(F)CN1CCOc2c(nn(-c3ccccc3Cl)c2-c2ccc(Cl)cc2)C1=O
[1]
  Population Apoptotic (%): 29% and 64%
  Population Healthy Nuclei (%): 77% and 78%
  Population Membrane Permeable-Phenotype (%): 0%
  Population Mitochondria Different-Phenotype (%): 43% and 53%
  Population Mitotic Cells (%): 70% and 35%
  Population Normal (%): 93% and 91%
  Population Pyknosed Nuclei (%): 12% and 16%
  Total Cell Count: 397 and 369
[2]
  Population Apoptotic (%): 57% and 43%
  Population Healthy Nuclei (%): 73% and 75%
  Population Membrane Permeable-Phenotype (%): 0%
  Population Mitochondria Different-Phenotype (%): 78% and 84%
  Population Mitotic Cells (%): 42% and 56%
  Population Normal (%): 89% and 94%
  Population Pyknosed Nuclei (%): 22% and 18%
  Total Cell Count: 384 and 397
[3]
  Population Apoptotic (%): 25% and 43%
  Population Healthy Nuclei (%): 79% and 84%
  Population Membrane Permeable-Phenotype (%): 0%
  Population Mitochondria Different-Phenotype (%): 22% and 31%
  Population Mitotic Cells (%): 74% and 56%
  Population Normal (%): 97% and 93%
  Population Pyknosed Nuclei (%): 11% and 8%
  Total Cell Count: 568 and 478
[4]
  Population Apoptotic (%): 57% and 41%
  Population Healthy Nuclei (%): 76% and 80%
  Population Membrane Permeable-Phenotype (%): 0%
  Population Mitochondria Different-Phenotype (%): 71% and 79%
  Population Mitotic Cells (%): 42% and 58%
  Population Normal (%): 92% and 94%
  Population Pyknosed Nuclei (%): 15%
  Population Tubulin-Different-Phenotype (%): 50%
  Total Cell Count: 450 and 477
[5]
  Population Apoptotic (%): 22% and 25%
  Population Healthy Nuclei (%): 77% and 79%
  Population Membrane Permeable-Phenotype (%): 1%
  Population Mitochondria Different-Phenotype (%): 14% and 23%
  Population Mitotic Cells (%): 77% and 74%
  Population Normal (%): 99% and 97%
  Population Pyknosed Nuclei (%): 7%
  Population Tubulin-Different-Phenotype (%): 8%
  Total Cell Count: 1015 and 734
[6]
  Population Apoptotic (%): 55% and 35%
  Population Healthy Nuclei (%): 74% and 78%
  Population Membrane Permeable-Phenotype (%): 0%
  Population Mitochondria Different-Phenotype (%): 62% and 68%
  Population Mitotic Cells (%): 44% and 65%
  Population Normal (%): 93%
  Population Pyknosed Nuclei (%): 11%
  Total Cell Count: 540 and 558
